The text below walks through data of ChEMBL document CHEMBL5257087, “Anti-inflammatory Activity of Tanshinone-Related Diterpenes from Perovskia artemisioides Roots” (2023).

The test system of experiment [1] is J774.A1. The experiment can be described thus: Antiinflammatory activity in mouse J774.A1 macrophages assessed as inhibition of LPS-induced iNOS expression at 12.5 to 50 uM preincubated for 1 hr followed by LPS stimulation and measured after 24 hrs by cytofluorimetry analysis. The format is functional, cell-based. The following applies: dose 12.5-50 µM, time 25.0 hrs. The gist of the method:
(§1)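 J774A.1 cells plated at 5 × 10^4 cells/well and allowed to adhere 3 h at 37 °C. Compounds were added 1 h before and then together with E. coli LPS (10 μg/mL) for 24 h. Cells were fixed and permeabilized, then stained with anti-iNOS or anti-COX-2 and a secondary antibody. Read as mean fluorescence intensity by flow cytometry. Indomethacin (1 μM) served as positive control. At least three independent experiments, each in triplicate.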

Experiment [2] has as its system J774.A1. The experiment can be described thus: Antioxidant activity in mouse J774.A1 macrophages assessed as inhibition of LPS-induced nitrotyrosine formation at 25 to 50 uM preincubated for 1 hr followed by LPS stimulation and measured after 24 hrs by cytofluorimetry analysis. To be noted: dose 25-50 µM, time 25.0 hrs. The experiment is classed as functional, cell-based. The gist of the method: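 J774A.1 cells (5 × 10^4 cells/well, 3 h adherence) were pretreated with compound (50–12.5 µM) for 1 h, then LPS (10 µg/mL) was added. After 24 h cells were PBS-washed, fixed for 20 min and permeabilized for 30 min. Rabbit anti-nitrotyrosine and secondary antibody were each applied for 30 min. Read-out was flow-cytometric mean fluorescence intensity versus LPS alone. Means ± SEM, ≥3 independent experiments, each in triplicate.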

The test system of experiment [3] is J774.A1. Kind of experiment: Antioxidant activity in mouse J774.A1 macrophages assessed as inhibition of LPS-induced intracellular ROS production at 12.5 to 50 uM preincubated for 1 hr followed by LPS stimulation and measured after 24 hrs by DCFH2-DA probe based fluorescence analysis. The experiment is classed as functional, cell-based. The following applies: dose 12.5-50 µM, time 25.0 hrs. The gist of the method: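 Macrophages (J774A.1, 5 × 10^4 cells/well, 3 h adherence) were given the compound (50–12.5 µM) 1 h before and during LPS (10 µg/mL). After 24 h cells were collected and washed twice in PBS, then loaded with 10 µM H2DCF-DA in PBS at 37 °C for 15 min. DCF fluorescence was read by flow cytometry as mean fluorescence intensity versus LPS alone. Means ± SEM, ≥3 independent experiments, each in triplicate.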

Experiment [4] deals with J774.A1. The experiment can be described thus: Antiinflammatory activity in mouse J774.A1 macrophages assessed as inhibition of LPS-induced NO production at 12.5 to 50 uM preincubated for 1 hr followed by LPS stimulation and measured after 24 hrs by griess reagent based assay. The format is functional, cell-based. To be noted: dose 12.5-50 µM, time 25.0 hrs. The gist of the method: (§2)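 Macrophages adhered 3 h at 5 × 10^4 cells/well, then were exposed to compound (50–12.5 μM) for 1 h before E. coli LPS (10 μg/mL) was added. After 24 h, nitrite in the medium was reacted with Griess reagent for 10 min at room temperature and absorbance read at 550 nm. Values are in μM from a sodium nitrite standard curve. L-NAME (1 μM) served as reference. Data are mean ± SEM, n ≥ 3, triplicate.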
(In general: Nitrite, measured by Griess reagent, commonly stands in for NO production.)

Experiment [5] concerns J774.A1. Kind of experiment: Antiproliferative activity against mouse J774.A1 cells assessed as reduction in cell viability at 100 uM incubated for 24 hrs by MTT assay. The format is functional, cell-based. The gist of the method: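 J774A.1 cells at 5 × 10^4 cells/well adhered 3 h, then were incubated 24 h with compound serial dilutions (100–12.5 μM). MTT (5 mg/mL stock) was added for 3 h, formazan dissolved in DMSO, and OD read at 570 nm. The value is the % dead cells, 100 − [(OD treated/OD control) × 100]. 6-Mercaptopurine (1 μM) was the reference. At least three experiments, each in triplicate.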

Experiment [6] has as its system J774.A1. The experiment can be described thus: Antiinflammatory activity in mouse J774.A1 macrophages assessed as inhibition of LPS-induced COX2 expression at 12.5 to 50 uM preincubated for 1 hr followed by LPS stimulation and measured after 24 hrs by cytofluorimetry analysis. The experiment is classed as functional, cell-based. To be noted: dose 12.5-50 µM, time 25.0 hrs. The gist of the method: as §1

Experiment [7] has as its system J774.A1. Kind of experiment: Antiinflammatory activity in mouse J774.A1 macrophages assessed as inhibition of LPS-induced COX2 expression at 1 uM preincubated for 1 hr followed by LPS stimulation and measured after 24 hrs by cytofluorimetry analysis. To be noted: time 25 hrs. The experiment is classed as functional. The gist of the method:
as §1

Experiment [8] concerns J774.A1. The experiment can be described thus: Antiinflammatory activity in mouse J774.A1 macrophages assessed as inhibition of LPS-induced NO production at 1 uM preincubated for 1 hr followed by LPS stimulation and measured after 24 hrs by griess reagent based assay. The experiment is classed as functional. The following applies: time 25 hrs. The gist of the method: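 Murine J774A.1 cells (DMEM, 10% FBS) were plated at 5 × 10^4 cells/well and allowed to adhere for 3 h at 37 °C in 5% CO2. They were exposed to the agent in fresh medium for 1 h, then to E. coli LPS at 10 µg/mL for 24 h. Medium nitrite was measured with Griess reagent (10 min, room temperature, A550) and converted to µM against a sodium nitrite standard. Means ± SEM, ≥3 independent experiments, each in triplicate.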

Experiment [9] concerns J774.A1. The experiment can be described thus: Antiinflammatory activity in mouse J774.A1 macrophages assessed as inhibition of LPS-induced iNOS expression at 1 uM preincubated for 1 hr followed by LPS stimulation and measured after 24 hrs by cytofluorimetry analysis. The experiment is classed as functional. The following applies: time 25 hrs. The gist of the method:
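J774A.1 cells were plated at 5 × 10^4 cells/well and allowed to adhere for 3 h. The agent was added 1 h before LPS (10 µg/mL) and kept during stimulation; cells were harvested after 24 h. Cells were washed in PBS, fixed for 20 min and permeabilized for 30 min. Anti-iNOS primary and secondary antibodies were each applied for 30 min. Read-out was flow-cytometric mean fluorescence intensity versus LPS alone. Means ± SEM, ≥3 independent experiments, each in triplicate.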

The test system of experiment [10] is J774.A1. The experiment can be described thus: Antiinflammatory activity in mouse J774.A1 macrophages assessed as reduction in LPS-induced nitrite production at 12.5 to 50 uM preincubated for 1 hr followed by LPS stimulation and measured after 24 hrs by griess reagent based assay. The format is functional, cell-based. To be noted: dose 12.5-50 µM, time 25.0 hrs. The gist of the method: as §2

In experiment [11] the test system is J774.A1. The experiment can be described thus: Antioxidant activity in mouse J774.A1 macrophages assessed as inhibition of LPS-induced nitrotyrosine formation at 12.5 to 50 uM preincubated for 1 hr followed by LPS stimulation and measured after 24 hrs by cytofluorimetry analysis. The experiment is classed as functional, cell-based. To be noted: dose 12.5-50 µM, time 25.0 hrs. The gist of the method:
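Cells were pretreated 1 h with compound (50–12.5 μM), then LPS (10 μg/mL) was added for 24 h. Cells were harvested, PBS-washed, fixed 20 min and permeabilized 30 min. They were stained 30 min with rabbit anti-nitrotyrosine, then 30 min with secondary antibody. Mean fluorescence intensity was read by flow cytometry. L-NAME and indomethacin (1 μM each) were positive controls. Mean ± SEM of at least three experiments, each in triplicate.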

The source made the active and inactive calls. No cut-off for these calls is given here.

Usually inhibition stands for how much of the control response was suppressed. Turning to `C[C@H]1COC2=C1C(=O)C(=O)c1c2ccc2c1CCCC2(C)C`, the inhibition result with J774.A1 [1], in the experiment on J774.A1 [2], with J774.A1 [3], in the experiment with J774.A1 [4] and in the experiment with J774.A1 [6] was “Active” each time. For the same compound, the outcome in the experiment on J774.A1 [5] was Active.

Take `CC(C)C1=CC2=C(C(=O)C1=O)[C@@]1(C)CCCC(C)(C)C1C[C@@H]2O` (stereo not given in full): the result in the experiment on J774.A1 [5] was Active.

As to `CC(C)/C(=C/c1ccc2c3c1C(=O)O[C@H]3CCC2(C)C)C(=O)O`, the inhibition result in the experiment on J774.A1 [1], in the experiment with J774.A1 [4] and in the experiment with J774.A1 [6] was “Active” throughout.

On to `C[C@H]1CO[C@]2(C1)OC(=O)c1cc3c(cc12)CC(C)(C)CC3`, for which the result in the experiment on J774.A1 [5] was Active.

Turning to `CC(C)c1cc2c(cc1O)[C@@]1(C)CCCC(C)(C)C1=C(O)C2=O`, the inhibition result in the experiment with J774.A1 [1], with J774.A1 [4] and in the experiment with J774.A1 [6] was “Active” each time. Also, the result with J774.A1 [5] was Active.

On to `COc1ccc2c(c1)c(CC(=O)O)c(C)n2C(=O)c1ccc(Cl)cc1` [INDOMETHACIN], for which, in the experiment with J774.A1 [7], the inhibition at 1 µM was 47.8%.

Consider `CC(C)c1cc2c(cc1O)[C@@]1(CO)CCCC(C)(C)[C@@H]1CC2`, for which the inhibition result with J774.A1 [1], in the experiment with J774.A1 [4] and in the experiment with J774.A1 [6] was “Active” in each case. Moreover, in the experiment on J774.A1 [5], the result was Active.

`COC(=O)/C(=C\c1ccc2c3c1C(=O)O[C@H]3CCC2(C)C)C(C)C`: the inhibition entry in the experiment with J774.A1 [1], with J774.A1 [4] and with J774.A1 [6] was “Active” throughout. For the same compound, the outcome in the experiment with J774.A1 [5] was Active.

Regarding `CC(C)c1cc2ccc3c(c2c(O)c1O)C(=O)CCC3(C)C`, the outcome in the experiment on J774.A1 [5] was Active.

Take `COC(=O)[C@@H](N)CCCNC(=N)N[N+](=O)[O-]`: the inhibition at 1 µM in the experiment with J774.A1 [8] came out at 51.2%; with J774.A1 [9], 47.1%.

On to `CC(C)c1cc2ccc3c(c2oc1=O)CCCC3(C)C`, for which the outcome in the experiment with J774.A1 [5] was Active.

Turning to `Cc1cc2ccc3c(c2cc(O)c1=O)CCCC3(C)C`, in the experiment with J774.A1 [5], the result was Active.

Regarding `Cc1coc2c1C(=O)C(=O)c1c-2ccc2c1C(=O)CCC2(C)C`, the inhibition entry in the experiment on J774.A1 [1], in the experiment on J774.A1 [3], with J774.A1 [4], with J774.A1 [11] and with J774.A1 [6] was “Active” in each case. Besides, the outcome in the experiment with J774.A1 [10] was Active.
